{
  "source": "paper PMC3777270",
  "about": "(Biomaterials, 2010)",
  "system": "S. aureus strain MZ100",
  "experiment": "In vitro S. aureus biofilm formation on coated Ti slides",
  "type": "cell-based, Staphylococcus aureus",
  "conditions": "5 h exposure to S. aureus, 0.1% crystal violet; for macroscopic appearance of crystal violet stained wells: digital photographs; for cell attachment in phase-contrast micrographs: 630×",
  "procedure,_shortened": "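Wells were formed on 20 nm Ti-coated glass slides with adhesive silicone isolators. PEGylated mono-, di- or tetravalent Ti-binding peptide coatings (500 μL) were applied in triplicate, held 2 h at RT and washed twice with PBS; uncoated Ti was included. Overnight TSB culture was diluted to ~5 × 10^7 CFU/mL in TSB + 0.2% glucose, then 5 h at 37 °C in a humidified chamber.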",
  "data": [
    {"substance": "(SKHKGGKHKGGKHKG)2K)2KSSGK(Biotin) –GGC–PEG [TBP4–PEG]", "values": [
      {"measurement": "macroscopic appearance of crystal violet stained wells", "value": "remained largely clear with small, disperse patches of staining"},
      {"measurement": "cell attachment in phase-contrast micrographs", "value": "significantly fewer adhered bacteria"}
    ]},
    {"substance": "(SKHKGGKHKGGKHKG)2KSSGK(Biotin) –GGC–PEG [TBP2–PEG]", "values": [
      {"measurement": "macroscopic appearance of crystal violet stained wells", "value": "thick, dense biofilm"},
      {"measurement": "cell attachment in phase-contrast micrographs", "value": "slight decrease in cell density"}
    ]},
    {"substance": "SKHKGGKHKGGKHKGSSGK(Biotin) –GGC–PEG [TBP1–PEG]", "values": [
      {"measurement": "macroscopic appearance of crystal violet stained wells", "value": "thick, dense biofilm"},
      {"measurement": "cell attachment in phase-contrast micrographs", "value": "substantial cell attachment"}
    ]}
  ]
}
